In publication PMC6745485 (Heliyon, 2019):
Values joined by “and” are separate entries in the source; they are usually repeats but may differ in a detail not shown here. Equal values may be shown once. “Also recorded” adds a separate entry of the source. Read-outs that look alike come from different tables or passages of the source.

Tests used:
mouse PPARα = conditions: among 12 pyrethroid pesticides; ref Takeuchi et al., 2006; cited from earlier work
rat CAR [1] = molecular target: T1, rat CAR (Rattus norvegicus, UniProt Q9QUS1); assay: Rat CAR reporter gene assay in COS-1 cells; type: cell-based
T1 sequence (Q9QUS1 1-358): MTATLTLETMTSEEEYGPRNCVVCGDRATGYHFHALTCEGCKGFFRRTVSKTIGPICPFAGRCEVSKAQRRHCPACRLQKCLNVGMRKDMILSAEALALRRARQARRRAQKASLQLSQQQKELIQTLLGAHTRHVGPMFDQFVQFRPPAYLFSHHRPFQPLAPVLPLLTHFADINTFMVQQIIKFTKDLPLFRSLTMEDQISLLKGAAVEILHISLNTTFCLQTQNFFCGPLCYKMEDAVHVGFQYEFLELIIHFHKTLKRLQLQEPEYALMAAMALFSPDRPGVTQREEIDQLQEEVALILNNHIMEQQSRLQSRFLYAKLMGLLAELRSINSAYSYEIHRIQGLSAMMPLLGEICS

rat CAR [2] = molecular target: T1, rat CAR; type: cell-based; conditions: 3–10 μM
In short: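 Microsomal mix: NADPH-generating system plus PB/MC-induced male SD rat liver microsomes (60 mg protein) in pH 7.4 phosphate, 30 min, 37 °C; boiled-microsome control. Extracts dried, redissolved in DMSO, diluted into serum-free medium. CAR-transfected COS-1 cells dosed 12 h after transfection, 24 h exposure. Firefly/Renilla luciferase read as fold vs vehicle; 3 experiments, Student's t-test vs boiled.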

rat PXR [3] = molecular target: T2, rat PXR (Rattus norvegicus, UniProt Q9R1A7); assay: Rat PXR reporter gene assay in COS-1 cells; type: cell-based; conditions: concentration showing 20% of the agonistic activity of 1 μM PCN; ±SD
T2 sequence (Q9R1A7 1-431): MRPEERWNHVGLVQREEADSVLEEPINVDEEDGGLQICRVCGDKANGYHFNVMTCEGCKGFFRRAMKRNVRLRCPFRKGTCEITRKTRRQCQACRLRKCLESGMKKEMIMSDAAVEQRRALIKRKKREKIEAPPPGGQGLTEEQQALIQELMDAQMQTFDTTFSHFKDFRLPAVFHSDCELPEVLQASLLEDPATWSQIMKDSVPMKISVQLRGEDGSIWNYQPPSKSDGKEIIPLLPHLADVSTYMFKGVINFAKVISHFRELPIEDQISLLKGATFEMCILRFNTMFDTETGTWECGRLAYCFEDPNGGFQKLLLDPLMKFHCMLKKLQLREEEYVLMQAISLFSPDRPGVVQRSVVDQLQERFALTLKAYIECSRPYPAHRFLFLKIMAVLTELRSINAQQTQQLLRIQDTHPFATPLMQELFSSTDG
In short: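 COS-1 cells (1×10^4/well) co-transfected with rat PXR expression, reporter and Renilla control plasmids via jetPEI. After 24 h, test compound or 0.1% DMSO added in serum-free D-MEM for 24 h. Dual-luciferase read-out, firefly normalized to Renilla, fold vs vehicle. REC20: concentration reaching 20% of 1 μM PCN activity. Mean ± SD, ≥3 experiments in duplicate; Dunnett's test.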

rat PXR [4] = molecular target: T2, rat PXR; type: cell-based; conditions: microsomes of PB- and MC-treated rats, NADPH, vs boiled microsomes
In short: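 Test compound (1 μmol) incubated 30 min at 37 °C in 0.1 M K,Na-phosphate pH 7.4. Mix held an NADPH-generating system and liver microsomes (60 mg protein) from male SD rats given PB 80 mg/kg i.p. plus MC 25 mg/kg p.o. daily for 3 d. Boiled microsomes were the control. Ethyl acetate extract went into DMSO and onto transfected COS-1 cells for 24 h. Normalized firefly/Renilla fold vs vehicle; n=3, t-test.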

rat PPARα = molecular target: T3, rat PPARα (Rattus norvegicus, UniProt P37230); assay: Rat PPARα reporter gene assay in COS-1 cells; type: cell-based; conditions: concentration showing 20% of the agonistic activity of 30 μM BZF; ±SD
T3 sequence (P37230 1-468): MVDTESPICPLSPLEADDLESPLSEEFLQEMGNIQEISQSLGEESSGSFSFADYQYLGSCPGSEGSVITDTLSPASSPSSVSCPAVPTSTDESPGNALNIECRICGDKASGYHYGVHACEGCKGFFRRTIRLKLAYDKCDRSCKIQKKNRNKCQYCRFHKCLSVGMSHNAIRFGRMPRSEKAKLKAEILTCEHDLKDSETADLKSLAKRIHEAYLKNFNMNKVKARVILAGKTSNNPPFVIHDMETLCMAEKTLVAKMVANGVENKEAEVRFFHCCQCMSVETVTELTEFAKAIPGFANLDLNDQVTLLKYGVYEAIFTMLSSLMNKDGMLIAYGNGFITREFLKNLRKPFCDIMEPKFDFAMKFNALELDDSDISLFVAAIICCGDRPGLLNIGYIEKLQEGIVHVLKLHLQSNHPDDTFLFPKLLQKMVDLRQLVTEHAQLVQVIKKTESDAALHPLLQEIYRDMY

human CAR = conditions: cited from earlier work
mouse CAR = conditions: cited from earlier work

For pyrethrin, the “Mouse PPARα activation” value (mouse PPARα) is given as “activated mouse PPARα”.
In the case of `CC(C)C(C(=O)OC(C#N)c1cccc(Oc2ccccc2)c1)c1ccc(Cl)cc1` (stereo not shown) [fenvalerate], the “Effect on CAR activation induced by artemisinin” value (rat CAR [1]; artemisinin 10 μM, test compound 0.1–30 μM) is reported as “significantly inhibited CAR activation by artemisinin”, the “Agonistic activity REC20 CAR” value (rat CAR [1]; concentration showing 20% of the agonistic activity of 30 μM artemisinin, ±SD) is reported as “- ^c (No effect (REC20 > 30 μM))” and the “Inverse agonistic activity RIC20 CAR” value (rat CAR [1]; concentration showing 80% of the activity of the vehicle control, ±SD) is reported as 0.846 µM and 0.846 ± 0.394 µM. The “CAR inverse agonistic activity (in words)” value (rat CAR [1]; up to 30 μM) was “showed CAR inverse agonistic activity”, the “Change of CAR inverse agonistic activity after incubation with liver microsomes” value (rat CAR [2]) was “tended to decrease” and the “Agonistic activity REC20 PXR” value (rat PXR [3]) was 0.617 ± 0.138 µM. For the same molecule, the “Change of PXR activity upon incubation with rat liver microsomes” value (rat PXR [4]) was “markedly decreased; also recorded: significantly decreased”, the “Agonistic activity REC20 PPARα” value (rat PPARα) was “- ^c (No effect (REC20 > 30 μM))” and the “Human CAR agonistic activity” value (human CAR; ref Abass et al. (2012)) was “possessed agonistic activity”. For the same molecule, the “Human CAR agonistic activity” value (human CAR; ref Baldwin and Roling (2009)) was “agonists”, the “Mouse CAR agonistic activity” value (mouse CAR; ref Abass et al. (2012)) was “not mouse CAR” and the “Mouse CAR agonistic activity” value (mouse CAR; ref Baldwin and Roling (2009)) was “agonists”.
